The results in this text go back to ChEMBL document CHEMBL3259559, “Design, synthesis and preliminary evaluation of α-sulfonyl γ-(glycinyl-amino)proline peptidomimetics as matrix metalloproteinase inhibitors” (Bioorg Med Chem, 2014).

In experiment [1] the target is T1, 72 kDa type IV collagenase (Homo sapiens, UniProt P08253). The experiment in a line: Inhibition of MMP2 (unknown origin) using succinylated gelatin as substrate preincubated for 10 mins before substrate addition measured after 30 mins by spectrophotometry. The essentials:
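Purified MMP-2 (gelatinase A) and inhibitor in 50 mmol/L sodium borate pH 8.5, preincubated 10 min at 37 °C. Succinylated gelatin then added for 30 min at 37 °C, followed by 0.03% TNBS for 20 min; OD read at 450 nm. IC₅₀ as mean with SD of three experiments.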

The next experiment has as its target T2, Aminopeptidase N (Sus scrofa, UniProt P15145).
T2 sequence (P15145 whole entry): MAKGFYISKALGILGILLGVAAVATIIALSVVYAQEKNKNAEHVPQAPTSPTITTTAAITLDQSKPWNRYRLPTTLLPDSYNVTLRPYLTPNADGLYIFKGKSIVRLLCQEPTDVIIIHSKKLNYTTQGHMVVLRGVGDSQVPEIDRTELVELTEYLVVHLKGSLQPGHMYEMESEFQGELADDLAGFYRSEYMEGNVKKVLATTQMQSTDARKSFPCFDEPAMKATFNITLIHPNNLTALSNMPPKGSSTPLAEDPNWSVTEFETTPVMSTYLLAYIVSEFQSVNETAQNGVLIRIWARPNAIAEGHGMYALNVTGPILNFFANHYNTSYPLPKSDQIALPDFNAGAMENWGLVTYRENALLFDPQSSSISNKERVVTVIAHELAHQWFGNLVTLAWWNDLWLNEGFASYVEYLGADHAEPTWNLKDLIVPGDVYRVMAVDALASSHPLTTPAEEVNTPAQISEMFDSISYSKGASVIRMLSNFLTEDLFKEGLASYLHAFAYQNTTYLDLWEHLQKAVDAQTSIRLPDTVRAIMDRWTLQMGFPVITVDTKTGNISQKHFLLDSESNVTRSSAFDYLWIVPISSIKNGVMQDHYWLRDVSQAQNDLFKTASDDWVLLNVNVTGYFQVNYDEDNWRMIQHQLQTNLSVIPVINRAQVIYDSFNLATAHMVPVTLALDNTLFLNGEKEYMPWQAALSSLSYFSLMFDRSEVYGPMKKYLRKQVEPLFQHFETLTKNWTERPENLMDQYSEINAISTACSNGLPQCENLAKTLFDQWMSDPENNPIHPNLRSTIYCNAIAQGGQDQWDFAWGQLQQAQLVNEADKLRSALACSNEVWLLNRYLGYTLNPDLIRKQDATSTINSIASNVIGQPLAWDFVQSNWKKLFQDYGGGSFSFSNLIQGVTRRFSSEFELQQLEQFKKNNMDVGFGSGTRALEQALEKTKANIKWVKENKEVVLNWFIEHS
The experiment in a line: Inhibition of pig kidney microsomal APN using L-Leu-p-nitroanilide as substrate preincubated for 5 mins before substrate addition measured after 30 mins by spectrophotometry.

The target of a further experiment is Histone deacetylase. The experiment in a line: Inhibition of HDAC in human HeLa nuclear extract using Boc-Lys (acetyl)-AMC as fluorogenic substrate after 30 mins by spectrophotometry. It is filed as protein assay.
For the next experiment, the system named is HL-60. The experiment in a line: Antiproliferative activity against human HL60 cells after 48 hrs by MTT assay. It is filed as functional, cell-based. The settings on record: HL-60, 48 h. The essentials: (§1)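 Cells kept in RPMI1640 with 10% FBS at 37 °C, 5% CO₂; seeded 10,000/well, grown 4 h, then exposed to graded compound concentrations for 48 h. 0.5% MTT added for 4 h, formazan dissolved in DMSO 15 min. IC₅₀ as mean with SD of triplicate experiments.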

The next experiment concerns A549. The experiment in a line: Antiproliferative activity against human A549 cells after 48 hrs by MTT assay. It is filed as functional, cell-based. Conditions: A549, 48 h. In short, it runs like this:
as §1

In experiment [2] the target is T1, 72 kDa type IV collagenase. The experiment in a line: Inhibition of MMP2 in human SKOV3 cell suspension using succinylated gelatin as substrate preincubated for 10 mins before substrate addition measured after 30 mins by spectrophotometry. The arrangement: species or system SK-OV-3. In short, it runs like this:
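Enzyme source was SKOV-3 cells suspended in PBS, 1 × 10⁵/well, incubated with inhibitor in 50 mmol/L sodium borate pH 8.5 for 10 min at 37 °C. Succinylated gelatin added for 30 min at 37 °C, then 0.03% TNBS for 20 min; absorbance at 450 nm. IC₅₀ as mean with SD of three experiments.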

Another experiment deals with SK-OV-3. The experiment in a line: Antiproliferative activity against human SKOV3 cells after 48 hrs by MTT assay. The settings on record: SK-OV-3, 48 h. It is filed as functional, cell-based. The essentials:
as §1

T1 sequence (P08253 whole entry): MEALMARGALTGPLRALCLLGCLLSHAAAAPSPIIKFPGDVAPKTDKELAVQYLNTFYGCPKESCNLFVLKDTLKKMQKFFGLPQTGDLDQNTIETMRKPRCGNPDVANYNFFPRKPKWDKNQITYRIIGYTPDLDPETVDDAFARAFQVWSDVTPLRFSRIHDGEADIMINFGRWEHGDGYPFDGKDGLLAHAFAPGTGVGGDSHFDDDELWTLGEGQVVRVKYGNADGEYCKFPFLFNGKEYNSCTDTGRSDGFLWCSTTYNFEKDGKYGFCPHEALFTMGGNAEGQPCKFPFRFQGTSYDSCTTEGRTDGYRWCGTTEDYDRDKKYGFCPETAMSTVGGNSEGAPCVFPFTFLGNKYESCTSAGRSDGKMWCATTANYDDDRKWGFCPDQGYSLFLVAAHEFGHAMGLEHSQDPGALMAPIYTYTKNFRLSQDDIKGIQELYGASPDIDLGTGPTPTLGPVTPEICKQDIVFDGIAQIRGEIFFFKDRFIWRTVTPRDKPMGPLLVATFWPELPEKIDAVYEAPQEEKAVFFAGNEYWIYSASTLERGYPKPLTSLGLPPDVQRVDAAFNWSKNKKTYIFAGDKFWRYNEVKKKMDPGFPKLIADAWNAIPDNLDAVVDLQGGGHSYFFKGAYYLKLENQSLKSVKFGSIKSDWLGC

Consider `C[C@H](N)C(=O)NCC(=O)N[C@H]1C[C@@H](C(=O)NO)N(S(=O)(=O)c2ccc(Cl)cc2)C1.Cl`, for which the IC50 in experiment [1] is 3.36 µM; against Aminopeptidase N it was above 100 µM; on Histone deacetylase it was above 100 µM.
As for `Cc1ccc(S(=O)(=O)N2C[C@@H](NC(=O)CNC(=O)[C@@H](N)C(C)C)C[C@H]2C(=O)NO)cc1.Cl`, the IC50 in experiment [1] is 2.95 µM; against Aminopeptidase N, 96.2 µM; on Histone deacetylase, above 100 µM.
Consider `Cl.N[C@@H](Cc1ccccc1)C(=O)NCC(=O)N[C@H]1C[C@@H](C(=O)NO)N(S(=O)(=O)c2ccc(Cl)cc2)C1`, for which the IC50 in the experiment with HL-60 is above 1000 µM; with A549, above 1000 µM; in experiment [2], 24.7 µM; in experiment [1], 0.43 µM; on Aminopeptidase N, 89.9 µM; on Histone deacetylase, above 100 µM. The compound also yielded an IC50 with SK-OV-3 of 285 µM.
For `CC(C)[C@H](N)C(=O)NCC(=O)N[C@H]1C[C@@H](C(=O)NO)N(S(=O)(=O)c2ccc(Cl)cc2)C1.Cl`, the IC50 was 1.81 µM in experiment [1], 79.6 µM at Aminopeptidase N and above 100 µM against Histone deacetylase.
The corresponding values for `Cl.N[C@@H](Cc1ccccc1)C(=O)NCC(=O)N[C@H]1C[C@@H](C(=O)NO)N(S(=O)(=O)c2ccccc2)C1` are 2.07 µM, 94.5 µM and above 100 µM.
With `C[C@H](N)C(=O)NCC(=O)N[C@H]1C[C@@H](C(=O)NO)N(S(=O)(=O)c2ccccc2)C1.Cl`, the IC50 in experiment [1] was 7.43 µM; at Aminopeptidase N, above 100 µM; on Histone deacetylase, above 100 µM.
Consider `Cc1ccc(S(=O)(=O)N2C[C@@H](NC(=O)CNC(=O)[C@H](C)N)C[C@H]2C(=O)NO)cc1.Cl`, for which the half-inhibitory concentration (IC50) in experiment [1] is 4.36 µM; on Aminopeptidase N, above 100 µM; on Histone deacetylase, above 100 µM.
For `COc1ccc(S(=O)(=O)N2C[C@@H](NC(=O)CNC(=O)[C@@H](N)CCSC)C[C@H]2C(=O)NO)cc1.Cl`, the IC50 is 35.9 µM in experiment [2], 0.76 µM in experiment [1], above 100 µM at Aminopeptidase N and above 100 µM at Histone deacetylase.
`CSCC[C@H](N)C(=O)NCC(=O)N[C@H]1C[C@@H](C(=O)NO)N(S(=O)(=O)c2ccc(C)cc2)C1.Cl`: the IC50 in experiment [1] was 1.03 µM; on Aminopeptidase N, above 100 µM; at Histone deacetylase it was above 100 µM.
For the compound `COc1ccc(S(=O)(=O)N2C[C@@H](NC(=O)CNC(=O)[C@@H](N)C(C)C)C[C@H]2C(=O)NO)cc1.Cl`, the IC50 in experiment [1] is 2.71 µM; against Aminopeptidase N, 90.8 µM; on Histone deacetylase, above 100 µM.
For `COc1ccc(S(=O)(=O)N2C[C@@H](NC(=O)CNC(=O)[C@@H](N)Cc3ccccc3)C[C@H]2C(=O)NO)cc1.Cl`, the IC50 is 31.5 µM in experiment [2], 0.72 µM in experiment [1], 93.8 µM against Aminopeptidase N and above 100 µM against Histone deacetylase.
For `CSCC[C@H](N)C(=O)NCC(=O)N[C@H]1C[C@@H](C(=O)NO)N(S(=O)(=O)c2ccc(Cl)cc2)C1.Cl`, the IC50 in the experiment with HL-60 is above 1000 µM; with A549, above 1000 µM; in experiment [2], 26.2 µM; in experiment [1] it was 0.46 µM; against Aminopeptidase N, 95.3 µM; at Histone deacetylase it was above 100 µM. Also, inhibition in the experiment with SK-OV-3 was half-maximal at 322 µM (IC50).
In turn, `CC(C)C[C@H](NC(=O)[C@@H](O)[C@H](N)Cc1ccccc1)C(=O)O` [UBENIMEX] gave an IC50 in experiment [1] above 100 µM.
For `COc1ccc(S(=O)(=O)N2C[C@@H](NC(=O)CNC(=O)[C@@H](N)CC(C)C)C[C@H]2C(=O)NO)cc1.Cl`, the IC50 in experiment [2] was 29.7 µM; in experiment [1], 0.52 µM; against Aminopeptidase N it was 83.6 µM; against Histone deacetylase it was above 100 µM.
As for `COc1ccc(/C=C/C(=O)N2C[C@@H](NC(=O)c3cccnc3)C[C@H]2C(=O)NO)cc1OC`, the IC50 in the experiment on HL-60 is above 1000 µM; with A549, above 1000 µM; in experiment [2], 43.7 µM; in experiment [1], 0.95 µM; against Aminopeptidase N, above 100 µM; against Histone deacetylase, above 100 µM. The compound also showed an IC50 in the experiment with SK-OV-3 of 697 µM.
Consider `CC(C)C[C@H](N)C(=O)NCC(=O)N[C@H]1C[C@@H](C(=O)NO)N(S(=O)(=O)c2ccccc2)C1.Cl`, for which the figures for the IC50 (in experiment [1]; at Aminopeptidase N; against Histone deacetylase) were 1.52 µM, 82.3 µM and above 100 µM, respectively.
For `CC(C)C[C@H](N)C(=O)NCC(=O)N[C@H]1C[C@@H](C(=O)NO)N(S(=O)(=O)c2ccc(Cl)cc2)C1.Cl`, the IC50 is above 1000 µM with HL-60; above 1000 µM in the experiment on A549; 18.4 µM in experiment [2]; 0.27 µM in experiment [1]; 72.3 µM against Aminopeptidase N; above 100 µM against Histone deacetylase. Moreover, the half-maximal inhibitory concentration (IC50) in the experiment with SK-OV-3 worked out at 196 µM.
For `CC[C@H](C)[C@H](N)C(=O)NCC(=O)N[C@H]1C[C@@H](C(=O)NO)N(S(=O)(=O)c2ccc(Cl)cc2)C1.Cl`, the IC50 in experiment [1] is 1.28 µM; against Aminopeptidase N, 86.4 µM; on Histone deacetylase, above 100 µM.
For `Cc1ccc(S(=O)(=O)N2C[C@@H](NC(=O)CNC(=O)[C@@H](N)Cc3ccccc3)C[C@H]2C(=O)NO)cc1.Cl` the same measures were 0.98 µM, 88 µM and above 100 µM.
For `CSCC[C@H](N)C(=O)NCC(=O)N[C@H]1C[C@@H](C(=O)NO)N(S(=O)(=O)c2ccccc2)C1.Cl` the same measures were 2.32 µM, above 100 µM and above 100 µM.
For `CC[C@H](C)[C@H](N)C(=O)NCC(=O)N[C@H]1C[C@@H](C(=O)NO)N(S(=O)(=O)c2ccc(OC)cc2)C1.Cl` the same measures were 1.94 µM, 89.9 µM and above 100 µM.
Turning to `CC(C)[C@H](N)C(=O)NCC(=O)N[C@H]1C[C@@H](C(=O)NO)N(S(=O)(=O)c2ccccc2)C1.Cl`, the figures for the IC50 (in experiment [1]; on Aminopeptidase N; against Histone deacetylase) were 5.76 µM, above 100 µM and above 100 µM, respectively.
Turning to `CC[C@H](C)[C@H](N)C(=O)NCC(=O)N[C@H]1C[C@@H](C(=O)NO)N(S(=O)(=O)c2ccccc2)C1.Cl`, the figures for the IC50 (in experiment [1]; on Aminopeptidase N; against Histone deacetylase) were 5.21 µM, above 100 µM and above 100 µM, respectively.
On to `CC[C@H](C)[C@H](N)C(=O)NCC(=O)N[C@H]1C[C@@H](C(=O)NO)N(S(=O)(=O)c2ccc(C)cc2)C1.Cl`, for which the IC50 was 2.05 µM in experiment [1], 92.6 µM against Aminopeptidase N and above 100 µM at Histone deacetylase.
The corresponding values for `COc1ccc(S(=O)(=O)N2C[C@@H](NC(=O)CNC(=O)[C@H](C)N)C[C@H]2C(=O)NO)cc1.Cl` are 4.19 µM, above 100 µM and above 100 µM.
Consider `Cc1ccc(S(=O)(=O)N2C[C@@H](NC(=O)CNC(=O)[C@@H](N)CC(C)C)C[C@H]2C(=O)NO)cc1.Cl`, for which the IC50 was 38.3 µM in experiment [2], 0.87 µM in experiment [1], 75.8 µM against Aminopeptidase N and above 100 µM on Histone deacetylase.
